From ChEMBL document CHEMBL3797173, “Synthesis, anticancer activity, and SAR analyses of compounds containing the 5:7-fused 4,6,8-triaminoimidazo[4,5-e][1,3]diazepine ring system” (Bioorg Med Chem, 2016)

Legend:
[1] = Anticancer activity against human PC3 cells incubated for 72 hrs by WST1 assay; format: functional, cell-based, PC-3
In short: (§1)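 Cells (0.5–1.7x10³ per well) seeded in RPMI + 10% FBS the day before dosing. Endpoint: WST-1 reagent added, 4 h further incubation at 37 °C, 5% CO₂, then absorbance read at 450–690 nm. IC50 derived from these readouts.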

MCF7 = assay: Anticancer activity against human MCF7 cells incubated for 72 hrs by WST1 assay; format: functional, cell-based; in short: as §1
MDA-MB-231 = assay: Anticancer activity against human MDA-MB-231 cells incubated for 72 hrs by WST1 assay; format: functional, cell-based; in short: as §1
[2] = Anticancer activity against human OVCAR3 cells incubated for 72 hrs by WST1 assay; format: functional, cell-based, OVCAR-3; in short: as §1
A549 = assay: Anticancer activity against human A549 cells incubated for 72 hrs by WST1 assay; format: functional, cell-based; in short: as §1
[3] = Anticancer activity against human H460 cells incubated for 72 hrs by WST1 assay; format: functional, cell-based, NCI-H460; in short: as §1
[4] = Homo sapiens, PC-3, 72 h, read-out: IC50
[5] = Homo sapiens, MCF7, 72 h, read-out: IC50
[6] = Homo sapiens, MDA-MB-231, 72 h, read-out: IC50
[7] = Homo sapiens, OVCAR-3, 72 h, read-out: IC50
[8] = Homo sapiens, A549, 72 h, read-out: IC50
[9] = Homo sapiens, NCI-H460, 72 h, read-out: IC50

IC50 (MCF7; [5]) [µM] | IC50 (MDA-MB-231; [6]) [µM] | IC50 (A549; [8]) [µM] | IC50 (MDA-MB-231; mda-mb-231) | IC50 (MCF7; mcf7) | IC50 (A549; a549) | SMILES | IC50 [1, 4] [µM] | IC50 [2, 7] [µM] | IC50 [3, 9] [µM] | IC50 ([2]; ovcar-3) | IC50 ([1]; pc-3) | IC50 ([3]; nci-h460)
1.4 | 2.05 | 1.8 |  |  |  | CCCCCCCCCC/N=c1\nc(N)c2ncn(Cc3ccccc3)c2c(N)n1 | 5.15 | 3.95 | 3.2 |  |  | 
4.55 | 4.75 | 3.83 |  |  |  | CCCCCCCC/N=c1\nc(N)c2ncn(Cc3ccccc3)c2c(N)n1 | 5.93 | 4.98 | 7.45 |  |  | 
3.53 | 1.43 | 1.85 |  |  |  | CCCCCCCCCCCCCCCCCC/N=c1\nc(N)c2nc[nH]c2c(N)n1 | 2.61 | 3.1 | 1.75 |  |  | 
4.1 | 5.85 | 4.25 |  |  |  | CCCCCCCCCCCCCC/N=c1\nc(N)c2ncn(Cc3ccccc3)c2c(N)n1 | 4.2 | 5.5 | 6.75 |  |  | 
8.3 | 5.4 | 5.3 |  |  |  | CCCCCCCCCCCCCCCCCC/N=c1\nc(N)c2ncn(Cc3ccccc3)c2c(N)n1 | 5.45 | 4.95 | 5.4 |  |  | 
3 | 3.6 | 5.9 |  |  |  | CCCCCCCC/N=c1\nc(N)c2ncn(Cc3ccc(F)cc3)c2c(N)n1 | 3.8 | 4.3 | 4.7 |  |  | 

Further lines, the compound ahead of its results:

SMILES | IC50 (MCF7; [5]) [µM] | IC50 (MDA-MB-231; [6]) [µM] | IC50 (A549; [8]) [µM] | IC50 (MDA-MB-231; mda-mb-231) | IC50 (MCF7; mcf7) | IC50 (A549; a549) | IC50 [1, 4] [µM] | IC50 [2, 7] [µM] | IC50 [3, 9] [µM] | IC50 ([2]; ovcar-3) | IC50 ([1]; pc-3) | IC50 ([3]; nci-h460)
Nc1n/c(=N\CCCCc2ccccc2)nc(N)c2c1ncn2Cc1ccccc1 | 8.8 | 16.6 | 15.3 |  |  |  | > 75 | 37.3 | 18.8 |  |  | 
CCCCCCCC/N=c1\nc(N)c2ncn(Cc3ccc(OC)cc3)c2c(N)n1 | 3.8 | 2.55 | 5.7 |  |  |  | 5.9 | 3.75 | 4.2 |  |  | 
CC/N=c1\nc(N)c2nc[nH]c2c(N)n1 | > 100 |  | 38 | Not Active |  |  | > 100 |  | 22 | Not Active |  | 
Nc1n/c(=N\CCc2ccccc2)nc(N)c2c1ncn2Cc1ccccc1 | 10.4 | 17.9 | 20.4 |  |  |  | 13.1 | 31.7 | 36.6 |  |  | 
CCCCCCCC/N=c1\nc(N)c2nc[nH]c2c(N)n1 |  |  |  | Not Active | Not Active | Not Active |  |  |  | Not Active | Not Active | Not Active
